ChEMBL document CHEMBL1140296, “Anilinodialkoxyquinazolines: screening epidermal growth factor receptor tyrosine kinase inhibitors for potential tumor imaging probes” (J Med Chem, 2005)

Tests used:
[1] = target: T1, Epidermal growth factor receptor (Homo sapiens, UniProt P00533); assay: Displacement of [125I]4-(3-iodoanilino)-6,7-dimethoxyquinazoline from EGFR tyrosine kinase in human A431 cell membranes; set-up: species or system A-431
[2] = Lipophilicity, log P of the compound; type: physicochemical; settings: octanol/water
Summary of the method: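 Log Po/w estimated by reversed-phase HPLC on a C8 column. Mobile phases were methanol with 0.25% 1-octanol and octanol-saturated water with 0.02 M MOPS and 0.15% n-decylamine, pH 7.4, at 1 mL/min. Uracil served as void marker. log k′w was obtained by linear extrapolation of retention over 60–85% methanol.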

[3] = target: T1, Epidermal growth factor receptor; assay: Inhibition of human EGFR tyrosine kinase phosphorylation expressed in mouse BaF3 cells; type: functional, cell-based
[4] = target: Receptor tyrosine-protein kinase erbB-4 (Homo sapiens, UniProt Q15303); assay: Inhibition of human ErbB4 tyrosine kinase phosphorylation expressed in human CEM/4 cells; type: functional, cell-based
Receptor tyrosine-protein kinase erbB-4, sequence (Q15303 whole entry): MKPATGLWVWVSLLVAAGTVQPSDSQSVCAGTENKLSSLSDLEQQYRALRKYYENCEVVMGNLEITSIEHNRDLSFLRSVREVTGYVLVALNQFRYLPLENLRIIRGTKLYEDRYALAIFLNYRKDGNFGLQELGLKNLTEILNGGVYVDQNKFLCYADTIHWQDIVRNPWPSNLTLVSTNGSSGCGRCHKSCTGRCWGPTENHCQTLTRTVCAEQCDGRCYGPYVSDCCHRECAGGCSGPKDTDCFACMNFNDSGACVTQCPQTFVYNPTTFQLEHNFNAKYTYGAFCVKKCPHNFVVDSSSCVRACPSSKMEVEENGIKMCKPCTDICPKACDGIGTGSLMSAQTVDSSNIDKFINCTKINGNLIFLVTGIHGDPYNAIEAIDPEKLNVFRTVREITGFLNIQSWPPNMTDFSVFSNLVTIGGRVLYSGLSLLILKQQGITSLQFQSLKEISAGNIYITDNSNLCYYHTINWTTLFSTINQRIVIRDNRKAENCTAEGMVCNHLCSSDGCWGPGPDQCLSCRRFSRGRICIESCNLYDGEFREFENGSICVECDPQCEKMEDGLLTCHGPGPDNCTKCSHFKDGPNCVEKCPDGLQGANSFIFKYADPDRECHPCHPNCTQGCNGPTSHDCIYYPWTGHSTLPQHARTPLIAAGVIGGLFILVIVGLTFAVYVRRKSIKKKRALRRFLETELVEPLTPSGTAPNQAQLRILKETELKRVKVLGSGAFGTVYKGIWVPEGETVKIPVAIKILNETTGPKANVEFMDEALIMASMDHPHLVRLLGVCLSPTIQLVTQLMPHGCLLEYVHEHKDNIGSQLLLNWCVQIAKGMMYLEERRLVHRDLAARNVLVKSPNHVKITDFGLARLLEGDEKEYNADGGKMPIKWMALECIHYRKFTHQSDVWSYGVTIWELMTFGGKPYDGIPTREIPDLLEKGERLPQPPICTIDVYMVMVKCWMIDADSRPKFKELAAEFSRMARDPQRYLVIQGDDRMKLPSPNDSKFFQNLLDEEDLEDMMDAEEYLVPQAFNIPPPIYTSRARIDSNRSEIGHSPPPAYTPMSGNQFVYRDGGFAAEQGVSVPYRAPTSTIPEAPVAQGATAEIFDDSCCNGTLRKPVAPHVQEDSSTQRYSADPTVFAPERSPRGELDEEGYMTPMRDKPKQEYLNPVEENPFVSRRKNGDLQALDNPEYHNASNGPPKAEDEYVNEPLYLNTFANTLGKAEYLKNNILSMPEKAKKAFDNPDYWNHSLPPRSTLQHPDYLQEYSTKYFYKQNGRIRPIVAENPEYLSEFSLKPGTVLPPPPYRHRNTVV
Summary of the method: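 CEM cells expressing ErbB4, grown in RPMI with 10% heat-inactivated FBS and G418, then serum-starved 24 h at 37 °C. About 10^7 cells/mL given inhibitor at three to five concentrations for 2 h at 37 °C, chilled 20 min, then stimulated with NRG1β 100 ng/mL final for 7 min on ice. Lysate glycoproteins captured on ConA. Phosphotyrosine read by 4G10 immunoblot. IC50 read against DMSO standard curve.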

[5] = target: Receptor tyrosine-protein kinase erbB-2 (Homo sapiens, UniProt P04626); assay: Inhibition of human ErbB2 tyrosine kinase phosphorylation expressed in mouse BaF3 cells; type: functional, cell-based
Receptor tyrosine-protein kinase erbB-2, sequence (P04626 whole entry): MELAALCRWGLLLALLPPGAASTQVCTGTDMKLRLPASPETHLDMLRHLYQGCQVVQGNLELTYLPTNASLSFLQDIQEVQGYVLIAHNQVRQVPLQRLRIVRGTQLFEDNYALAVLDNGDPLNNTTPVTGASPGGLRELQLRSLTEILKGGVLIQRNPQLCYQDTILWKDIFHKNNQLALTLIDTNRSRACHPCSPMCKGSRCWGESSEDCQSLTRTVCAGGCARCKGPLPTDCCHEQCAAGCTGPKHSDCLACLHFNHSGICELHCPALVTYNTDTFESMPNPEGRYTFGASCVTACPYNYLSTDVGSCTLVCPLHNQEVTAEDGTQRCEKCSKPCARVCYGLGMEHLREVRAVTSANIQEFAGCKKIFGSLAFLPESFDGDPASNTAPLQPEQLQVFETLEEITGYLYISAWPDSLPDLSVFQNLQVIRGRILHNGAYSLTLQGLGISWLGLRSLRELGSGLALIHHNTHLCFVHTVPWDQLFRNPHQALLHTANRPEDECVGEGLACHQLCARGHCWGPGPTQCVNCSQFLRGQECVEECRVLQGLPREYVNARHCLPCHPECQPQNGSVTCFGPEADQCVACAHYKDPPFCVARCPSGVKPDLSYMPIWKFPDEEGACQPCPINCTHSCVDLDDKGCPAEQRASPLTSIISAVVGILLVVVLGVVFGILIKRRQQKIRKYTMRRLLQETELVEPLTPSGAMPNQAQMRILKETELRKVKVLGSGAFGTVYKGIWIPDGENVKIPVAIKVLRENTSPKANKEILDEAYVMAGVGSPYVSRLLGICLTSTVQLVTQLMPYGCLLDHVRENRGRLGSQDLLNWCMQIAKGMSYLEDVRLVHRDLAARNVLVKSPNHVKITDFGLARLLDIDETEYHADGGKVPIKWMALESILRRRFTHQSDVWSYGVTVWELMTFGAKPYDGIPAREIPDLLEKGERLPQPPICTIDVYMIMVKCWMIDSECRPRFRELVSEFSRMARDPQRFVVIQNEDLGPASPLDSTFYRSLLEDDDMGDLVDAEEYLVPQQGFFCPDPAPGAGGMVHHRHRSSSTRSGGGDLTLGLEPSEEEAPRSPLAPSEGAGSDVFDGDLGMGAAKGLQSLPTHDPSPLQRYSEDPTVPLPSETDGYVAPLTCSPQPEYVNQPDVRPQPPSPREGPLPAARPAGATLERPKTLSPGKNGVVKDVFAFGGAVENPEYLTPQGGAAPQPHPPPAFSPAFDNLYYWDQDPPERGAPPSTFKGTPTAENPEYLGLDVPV

T1 sequence (P00533 whole entry): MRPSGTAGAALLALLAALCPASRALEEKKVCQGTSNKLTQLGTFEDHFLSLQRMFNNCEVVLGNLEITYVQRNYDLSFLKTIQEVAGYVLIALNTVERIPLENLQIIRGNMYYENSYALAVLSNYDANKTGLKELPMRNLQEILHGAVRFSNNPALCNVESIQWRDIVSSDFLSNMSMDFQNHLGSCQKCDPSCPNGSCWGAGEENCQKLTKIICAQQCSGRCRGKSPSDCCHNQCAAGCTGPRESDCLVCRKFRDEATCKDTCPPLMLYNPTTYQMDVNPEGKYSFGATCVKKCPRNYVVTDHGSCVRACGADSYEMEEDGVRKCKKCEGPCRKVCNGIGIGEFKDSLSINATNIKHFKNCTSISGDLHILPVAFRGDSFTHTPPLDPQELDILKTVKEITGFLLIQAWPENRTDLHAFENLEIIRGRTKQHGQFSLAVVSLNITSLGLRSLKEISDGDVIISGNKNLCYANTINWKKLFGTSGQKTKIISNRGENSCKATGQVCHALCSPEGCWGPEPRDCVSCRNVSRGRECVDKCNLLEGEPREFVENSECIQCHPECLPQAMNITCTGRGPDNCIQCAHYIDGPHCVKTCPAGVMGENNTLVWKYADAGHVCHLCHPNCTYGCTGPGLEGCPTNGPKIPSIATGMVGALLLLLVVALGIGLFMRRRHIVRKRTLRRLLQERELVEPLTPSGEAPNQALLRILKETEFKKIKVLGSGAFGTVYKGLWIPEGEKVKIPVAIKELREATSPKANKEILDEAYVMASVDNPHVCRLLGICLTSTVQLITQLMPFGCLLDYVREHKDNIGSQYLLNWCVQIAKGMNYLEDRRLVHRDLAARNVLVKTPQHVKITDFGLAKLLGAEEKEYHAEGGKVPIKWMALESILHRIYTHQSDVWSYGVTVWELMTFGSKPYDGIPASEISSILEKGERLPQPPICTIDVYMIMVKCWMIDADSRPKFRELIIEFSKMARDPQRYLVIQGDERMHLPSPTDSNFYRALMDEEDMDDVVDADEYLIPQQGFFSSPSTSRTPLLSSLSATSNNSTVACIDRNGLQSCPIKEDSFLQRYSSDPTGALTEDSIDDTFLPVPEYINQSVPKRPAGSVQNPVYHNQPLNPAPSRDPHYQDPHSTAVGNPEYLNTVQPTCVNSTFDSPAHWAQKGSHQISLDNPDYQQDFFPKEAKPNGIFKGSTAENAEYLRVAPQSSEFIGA

## COc1cc2ncnc(Nc3cccc(I)c3)c2cc1OC
[1]
  IC50: 1.05 nM
[2]
  logP: 3.65
[3]
  IC50: 6.4 nM

## COc1cc2ncnc(Nc3ccc(F)cc3)c2cc1OC
[1]
  IC50: 51 nM
[2]
  logP: 2.87
[3]
  IC50: 19.1 nM

## COc1cc2ncnc(Nc3cccc(Cl)c3)c2cc1OC
[2]
  logP: 3.51

## COc1cc2ncnc(Nc3cccc(Br)c3)c2cc1OC
[2]
  logP: 3.49
[4]
  IC50: 49 nM

## CCOc1cc2ncnc(Nc3cc(F)cc(C(F)(F)F)c3)c2cc1OCC
[1]
  IC50: 8.95 nM
[2]
  logP: 5.49
[3]
  IC50: > 50 nM

## CCOc1cc2ncnc(Nc3cccc(F)c3)c2cc1OCC
[1]
  IC50: 8.17 nM
[2]
  logP: 3.71
[3]
  IC50: 6.5 nM

## COc1cc2ncnc(Nc3cc(F)cc(C(F)(F)F)c3)c2cc1OC
[1]
  IC50: 20 nM
[2]
  logP: 4.66
[3]
  IC50: 19.1 nM

## CCOc1cc2ncnc(Nc3cccc(I)c3)c2cc1OCC
[1]
  IC50: 0.64 nM
[2]
  logP: 4.62
[4]
  IC50: 59 nM
[3]
  IC50: 4.6 nM
[5]
  IC50: 69 nM

## CCOc1cc2ncnc(NCc3ccc(F)cc3)c2cc1OCC
[1]
  IC50: 17 nM
[2]
  logP: 3.78
[4]
  IC50: > 100 nM
[3]
  IC50: 6.6 nM
[5]
  IC50: 231 nM

## CCOc1cc2ncnc(Nc3ccccc3F)c2cc1OCC
[1]
  IC50: 9.31 nM
[2]
  logP: 3.02
[3]
  IC50: 15.8 nM

## COc1cc2ncnc(NCc3ccc(F)cc3)c2cc1OC
[2]
  logP: 3.02

## CCOc1cc2ncnc(Nc3cccc(Br)c3)c2cc1OCC
[1]
  IC50: 0.41 nM
[2]
  logP: 4.4
[4]
  IC50: 50 nM
[3]
  IC50: 3.2 nM
[5]
  IC50: 215 nM

## COc1cc2ncnc(Nc3ccccc3F)c2cc1OC
[1]
  IC50: 32.2 nM
[2]
  logP: 2.2
[3]
  IC50: 12.8 nM

## CCOc1cc2ncnc(Nc3cccc(Cl)c3)c2cc1OCC
[1]
  IC50: 0.38 nM
[2]
  logP: 4.31
[3]
  IC50: 1.2 nM

## CCOc1cc2ncnc(Nc3ccc(F)cc3)c2cc1OCC
[1]
  IC50: 16 nM
[2]
  logP: 3.73
[3]
  IC50: 23.1 nM

## COc1cc2ncnc(Nc3cccc(F)c3)c2cc1OC
[2]
  logP: 2.96
